Source: ChEMBL document CHEMBL1127856, “Synthesis and structure-activity studies on acidic amino acids and related diacids as NMDA receptor ligands” (J Med Chem, 1994)

How the values were obtained:
[1] = molecular target: T1, Glutamate receptor ionotropic, AMPA (Rattus norvegicus, UniProt P19490+P19491+P19492+P19493); experiment: Tested in vitro for the concentration required to inhibit [3H]AMPA radioligand at EAA receptor sites in rat cortical membranes; type: cell membranes
How it was run: (§1)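 Radioligand displacement ([3H]AMPA or [3H]CPP) in rat cortical membranes prepared by the Ransom and Stec method.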

[2] = molecular target: Glutamate receptor ionotropic, NMDA 2C (Rattus norvegicus) (UniProt Q00961); experiment: pKa was determined; type: functional
[3] = molecular target: Glutamate NMDA receptor; experiment: Tested in vitro for the concentration required to inhibit [3H]CPP radioligand at EAA receptor sites in rat cortical membranes; type: cell membranes; how it was run: as §1
[4] = species on record: Rattus norvegicus; experiment: Effective concentration in vitro as electropharmacological activity in the rat cortical wedge preparation; type: functional
How it was run: (§2)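 Rat brain wedges (500 μm) containing cerebral cortex and corpus callosum, separated by a grease gap. The cortex side is perfused with Mg2+-free oxygenated Krebs buffer containing the compounds, and the callosum side with Mg2+- and Ca2+-free Krebs. DC potentials are recorded via Ag/AgCl electrodes. Agonists for antagonism: NMDA 10 μM, AMPA 5 μM, kainic acid 10 μM. Dose–response curves come from single experiments, each repeated at least twice.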

[5] = molecular target: Glutamate NMDA receptor; experiment: Stimulation of [3H]-MK-801 binding to EAA receptor sites in rat cortical membranes
[6] = molecular target: Glutamate receptor ionotropic, AMPA (Rattus norvegicus) (UniProt P19491+P19492+P19493+P19490); experiment: Inhibition of [3H]AMPA radioligand at EAA receptor sites in rat cortical membranes at 100 uM concentration; type: cell membranes; conditions: Membrane; how it was run: as §1
[7] = molecular target: Glutamate NMDA receptor (Rattus norvegicus) (UniProt P35439+Q00959+Q00960+Q00961+Q62645+Q8VHN2+Q9R1M7); experiment: Inhibition of [3H]CPP radioligand at EAA receptor sites in rat cortical membranes at 100 uM concentration; type: cell membranes; conditions: Membrane; how it was run: as §1
[8] = species on record: Rattus norvegicus; experiment: Effective concentration in vitro as electropharmacological activity in the rat cortical wedge preparation; antagonist; type: functional; how it was run: as §2
[9] = molecular target: T1, Glutamate receptor ionotropic, AMPA; experiment: Tested in vitro for the concentration required to inhibit [3H]AMPA radioligand at AMPA receptor sites in rat cortical membranes; type: cell membranes

Sequence of Glutamate receptor ionotropic, NMDA 2C (Rattus norvegicus) (Q00961 20-1237 limits assumed): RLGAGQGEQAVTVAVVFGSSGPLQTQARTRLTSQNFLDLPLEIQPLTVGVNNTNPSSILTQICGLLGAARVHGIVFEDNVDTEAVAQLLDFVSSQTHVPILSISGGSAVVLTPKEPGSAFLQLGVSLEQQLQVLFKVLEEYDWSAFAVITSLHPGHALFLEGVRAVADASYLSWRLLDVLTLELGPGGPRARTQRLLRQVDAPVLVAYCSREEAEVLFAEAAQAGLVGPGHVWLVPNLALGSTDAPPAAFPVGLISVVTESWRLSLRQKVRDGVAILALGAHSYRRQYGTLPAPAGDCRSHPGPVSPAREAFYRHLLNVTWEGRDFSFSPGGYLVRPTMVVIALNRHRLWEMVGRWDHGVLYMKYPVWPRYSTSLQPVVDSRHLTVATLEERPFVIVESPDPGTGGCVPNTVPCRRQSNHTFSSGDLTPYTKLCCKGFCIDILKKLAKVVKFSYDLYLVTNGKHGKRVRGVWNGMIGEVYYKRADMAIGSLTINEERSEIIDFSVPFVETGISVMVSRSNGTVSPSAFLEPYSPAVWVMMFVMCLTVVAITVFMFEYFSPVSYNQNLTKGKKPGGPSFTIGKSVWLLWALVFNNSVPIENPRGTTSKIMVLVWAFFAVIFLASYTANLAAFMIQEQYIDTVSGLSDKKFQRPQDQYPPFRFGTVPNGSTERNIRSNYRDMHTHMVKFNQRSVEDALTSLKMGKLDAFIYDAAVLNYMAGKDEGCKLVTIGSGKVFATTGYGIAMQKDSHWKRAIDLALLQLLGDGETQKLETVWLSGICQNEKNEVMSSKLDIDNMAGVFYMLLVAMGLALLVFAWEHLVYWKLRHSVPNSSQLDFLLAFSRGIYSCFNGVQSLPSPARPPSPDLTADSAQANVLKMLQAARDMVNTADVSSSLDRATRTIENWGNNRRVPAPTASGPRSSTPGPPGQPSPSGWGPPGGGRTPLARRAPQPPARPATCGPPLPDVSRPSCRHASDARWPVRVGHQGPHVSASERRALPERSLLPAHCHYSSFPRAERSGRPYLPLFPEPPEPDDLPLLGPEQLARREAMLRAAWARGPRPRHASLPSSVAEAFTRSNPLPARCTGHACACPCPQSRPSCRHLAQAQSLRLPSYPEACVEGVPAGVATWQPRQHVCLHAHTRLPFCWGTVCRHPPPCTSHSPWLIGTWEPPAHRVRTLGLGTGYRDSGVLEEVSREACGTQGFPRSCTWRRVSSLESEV

SMILES	IC50 [1] [µM]	pKa [2]	IC50 [3] [µM]	EC50 [4] [µM]	EC50 [5] [µM]	inhibition [6] [%]	inhibition [7] [%]	EC50 [8]	IC50 [9] [µM]
COC(C(=O)O)c1c(O)noc1C (configuration not stated)	> 100		> 100	> 5000	> 100				
CC(C)(C)c1onc(O)c1C(N)C(=O)O (configuration not stated)	> 100		> 100		> 100	8	25	Antagonist	
NC1(C(=O)O)CCCCc2onc(O)c21 (configuration not stated)	> 100		> 100	2500	> 100				
CSC(C(=O)O)c1c(O)noc1C (configuration not stated)	> 100		> 100	> 5000	> 100				
NC(Cc1c(O)noc1CBr)C(=O)O (configuration not stated)				13	> 100				0.03
CC(C)(C)c1onc(O)c1CC(N)C(=O)O (configuration not stated)			> 100	48	> 100				
NC(C(=O)O)c1c(O)noc1CO (configuration not stated)	> 100			8	5				

Continued, values first:

IC50 [1] [µM]	pKa [2]	IC50 [3] [µM]	EC50 [4] [µM]	EC50 [5] [µM]	inhibition [6] [%]	inhibition [7] [%]	EC50 [8]	IC50 [9] [µM]	SMILES
> 100	< 2	> 100	1500						O=C(O)c1cccnc1C(=O)O [QUINOLINIC ACID]
> 100		18.3	70	50					CNC(C(=O)O)c1c(C)o[nH]c1=O (configuration not stated)
> 100			4.3	0.45					Cc1o[nH]c(=O)c1C(N)C(=O)O (configuration not stated)
0.4		> 100	110	> 100					NC(Cc1c(O)noc1CO)C(=O)O (configuration not stated)
